Measured values as given in paper PMC5006643 (EBioMedicine, 2016).
Where no end group is shown, it is not given here. [ ]: non-standard residue; d: D form. sY = N[C@@H](Cc1ccc(OS(=O)(=O)O)cc1)C(=O)O

Key:
[1] = test system: binding of BG505 SOSIP.664 trimer to human CCR5; type: cell-based, HIV-1; conditions: Cf2Th/syn-CCR5 canine thymocytes, flow cytometry, dose-response
Procedure, shortened: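 Cf2Th/syn-CCR5 cells were harvested at ~80% confluency with enzyme-free dissociation buffer. His-tagged BG505 SOSIP.664 trimer was preincubated with 2-domain sCD4 for 1 h at 4 °C, treated with test compound across a dose range, then bound to cells for 1 h at 4 °C. After washes, bound trimer was detected with PE anti-His antibody (1 h, 4 °C). Cells were fixed in 2% PFA and analysed by flow cytometry. Anti-CCR5 mAb 2D6 confirmed specificity.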

HIV-1 BaL = assay: Acute HIV-1 infection assay in primary human CD4+ T cells; type: cell-based; conditions: dose-response; for inhibition of HIV-1 BaL infection: cell-free acute infection of primary human CD4+ T cells
Procedure, shortened: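 Peptides were stocked at 10 mg/mL in NH4OH and stored frozen. Cell-free infection of primary human CD4+ T cells used CCR5-tropic HIV-1 BaL. Test peptides were titrated for dose-response, and non-sulfated homologous peptides and a scrambled sulfated control peptide were run in parallel. Cell viability was assessed in a separate assay.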

[2] = test system: panel of 12 HIV-1 strains; assay: Infection of CD4+ T cells by a panel of 12 HIV-1 strains; type: cell-based; conditions: 50 μM
Procedure, shortened: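 Cell-free infection of purified primary human CD4+ T cells, with each test compound at 50 μM. The panel had eight minimally passaged primary isolates (92US714, 92HT599, 07USLR, 07USPC, 07USSG, subtype B; 97ZA009, 98IN017, subtype C; 93BR019, subtype F) and four laboratory-expanded subtype B strains (BaL, JR-FL, ADA, IIIB). Both CCR5-tropic and CXCR4-using phenotypes were included.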

[3] = test system: recombinant gp120 (strain BaL); assay: SPR of monomeric gp120 binding to immobilized V2 peptide; design: species or system HIV-1; conditions: peptide immobilized on CM5, gp120 BaL pre-complexed with CD4-M48U
Procedure, shortened: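 The sulfated V2 test peptide was immobilized on a CM5 chip. Recombinant monomeric gp120 BaL (25–400 nM) was preincubated with a 2-fold molar excess of CD4-M48U […]. It was injected for 2 min at 25 μL/min in HBS with 3 mM EDTA and 0.005% Tween-20, followed by 2 min dissociation. Surfaces were regenerated with 4.5 M MgCl2.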

[4] = test system: sCD4:gp120 complex (gp120 BaL); assay: NMR trNOESY interaction and competition with gp120/sCD4; type: binding, HIV-1; conditions: 2D NOESY, 0.8 mM peptide
Procedure, shortened: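 The tyrosine-sulfated V2 peptide was 15N-labelled at Ala/Ile/Leu/Phe/Val, at 800 μM (0.8 mM). It was incubated 1 h on ice with 20 μM sCD4, 20 μM recombinant gp120 BaL, or both. Samples were exchanged into 20 mM sodium phosphate pH 6.8, 50 mM NaCl, 0.02% azide, 10% D2O. NOESY was run at 30 °C, 600 MHz, with mixing times 100/250/400 ms. For competition, 0.4 mM peptide was used with 0, 0.8 or 1.6 mM unlabelled sulfated CCR5 N-terminal peptide.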

[5] = test system: soluble, stabilized gp140 trimer (BG505-SOSIP.664); assay: SPR of soluble gp140 trimer binding to immobilized V2 peptide; design: species or system HIV-1; conditions: SOSIP trimer 12.5-200 nM, absence of the CD4 mimic
Procedure, shortened: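 The sulfated V2 test peptide was immobilized on a CM5 surface. Unliganded BG505 SOSIP.664 trimer (12.5–200 nM; produced in 293FS cells, lectin-affinity and size-exclusion purified) was injected for 2 min at 25 μL/min in HBS with 3 mM EDTA and 0.005% Tween-20, followed by 2 min dissociation. Regeneration used a brief 4.5 M MgCl2 pulse.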

Question: Which results are given for “DPVLEF[sY]KID[sY]IELAVQK [pSCR-Tys, reference compound]”?
Answer: inhibition of binding of sCD4-activated BG505 SOSIP.664 trimer to CCR5 [1]: limited effects; inhibition of HIV-1 BaL infection (HIV-1 BaL): did not show significant inhibitory activity

Question: For KKQKVHALF[sY]KLDIVPIK [pV2αΕ-Tys], which “relative potency over the strain panel” value ([2]; compared to pV2α-Tys) is on record?
Answer: generally lower potency compared to pV2α-Tys

Question: And the “number of resistant HIV-1 strains of 12” value ([2]; purified CD4+ T cells)?
Answer: 3

Question: What does the source list for KVQKE[sY]ALF[sY]ELDIVPID [pV2α-Tys]?
Answer: ka [3]: 48300 M⁻¹ s⁻¹; inhibition of binding of sCD4-activated BG505 SOSIP.664 trimer to CCR5 [1]: reduced CCR5 binding of the trimer in a dose-dependent fashion; trNOE signals (binding) with sCD4:gp120 complex ([4]; 20 μM sCD4:gp120, 30 °C): appearance of numerous NOE crosspeaks; trNOE signals (binding) with gp120 alone ([4]; gp120 alone): small number of weak trNOE crosspeaks; trNOE signals (binding) with sCD4 alone ([4]; sCD4 alone): no pV2α-Tys trNOEs signals were observed; binding of soluble gp140 trimer to immobilized peptide [5]: unable to bind; inhibition of HIV-1 BaL infection (HIV-1 BaL): potently inhibited infection

Question: Which “activity against CCR5-tropic isolates” value ([2]; purified CD4+ T cells) does the source give for “MDYQVSSPI[sY]DIN[sY]YTSEPSQK [pCCR5-Tys, reference compound]” here?
Answer: restricted activity against CCR5-tropic isolates

Question: What about the “activity against CXCR4-using (R5X4 and X4) isolates” value ([2]; purified CD4+ T cells) of the same substance?
Answer: inactive

Question: What about the “inhibition of binding of sCD4-activated BG505 SOSIP.664 trimer to CCR5” value [1] of the same substance?
Answer: Dose-dependent inhibitory effect

Question: And the “inhibition of HIV-1 BaL infection” value (HIV-1 BaL)?
Answer: dose-dependent HIV-1 inhibition

Question: How did the “inhibition of HIV-1 BaL infection” value (HIV-1 BaL) turn out when “Tys173: pV2α version bearing a single sulfated tyrosine at position 173 (KVQKE[sY]ALFYELDIVPID)” was run?
Answer: exhibited antiviral activity

Question: What does the source list for “Tys177: pV2α version bearing a single sulfated tyrosine at position 177 (KVQKEYALF[sY]ELDIVPID)”?
Answer: inhibition of HIV-1 BaL infection (HIV-1 BaL): exhibited antiviral activity; relative potency in inhibition of HIV-1 BaL infection (HIV-1 BaL; primary CD4+ T cells, singly vs doubly sulfated peptides): more potent than Tys173
